Assay results: ChEMBL document CHEMBL1154750 (J Med Chem, 2010)

Target: Neuraminidase (Influenza A virus) (UniProt B4URF0)
Experiment: Inhibition of oseltamivir-resistant Influenza Virus A/342/0 (H1N1) neuraminidase at 52.5 uM
How it was run: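 Human oseltamivir-resistant H1N1 NA tested at a single 52.5 μM concentration in the NA-Star chemiluminescent assay. Compound and virus dilution were held 20 min at 37 C, then substrate (1:500) was added for 30 min at room temperature. Value given as percent inhibition relative to six untreated virus controls.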

Sequence of Neuraminidase (Influenza A virus) (B4URF0 as listed by the source): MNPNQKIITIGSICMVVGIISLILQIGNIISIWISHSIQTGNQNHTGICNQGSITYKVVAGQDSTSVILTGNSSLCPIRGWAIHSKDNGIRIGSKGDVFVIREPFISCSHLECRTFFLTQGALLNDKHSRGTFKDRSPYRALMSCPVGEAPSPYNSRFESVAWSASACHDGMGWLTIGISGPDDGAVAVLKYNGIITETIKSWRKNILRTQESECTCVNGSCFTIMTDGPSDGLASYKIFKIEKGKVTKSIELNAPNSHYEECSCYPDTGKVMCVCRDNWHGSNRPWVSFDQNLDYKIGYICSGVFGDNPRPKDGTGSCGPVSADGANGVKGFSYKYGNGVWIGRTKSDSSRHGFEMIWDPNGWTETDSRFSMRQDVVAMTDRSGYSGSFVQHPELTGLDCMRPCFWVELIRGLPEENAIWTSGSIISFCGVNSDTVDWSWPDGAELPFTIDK

O=C(CCc1ccccc1)C[C@@H]1C[C@@H](c2ccccc2)c2c(cc(/C=C/c3ccccc3)oc2=O)O1 [KATSUMADAIN A]
inhibition: 45.9%
